According to ChEMBL document CHEMBL3352730, “Synthesis and effects on cell viability of flavonols and 3-methyl ether derivatives on human leukemia cells” (Eur J Med Chem, 2014):
Calls of active or inactive are those of the source. The rule behind the calls is not given here.

What was measured:
U-937 [1] = assay: Induction of cell cycle arrest in human U937 cells assessed as accumulation at G2/M phase at 3 uM after 48 hrs by propidium iodide staining based flow cytometry (reference value: 19.1 +/- 1.1%); assay type: functional
HL-60 [2] = assay: Induction of cell cycle arrest in human HL60 cells assessed as accumulation at S phase at 3 uM after 24 hrs by propidium iodide staining based flow cytometry (reference value: 17.9 +/- 0.6%); assay type: functional
[3] = molecular target: Mitogen-activated protein kinase; ERK1/ERK2 (Homo sapiens) (UniProt P27361+P28482); assay: Increase in ERK1/2 phosphorylation in human HL60 cells at 10 to 30 uM after 2 to 6 hrs by Western blotting method; assay type: cell-based; conditions: HL-60
Mitogen-activated protein kinase; ERK1/ERK2 (Homo sapiens), sequence (P27361 whole entry, looked up): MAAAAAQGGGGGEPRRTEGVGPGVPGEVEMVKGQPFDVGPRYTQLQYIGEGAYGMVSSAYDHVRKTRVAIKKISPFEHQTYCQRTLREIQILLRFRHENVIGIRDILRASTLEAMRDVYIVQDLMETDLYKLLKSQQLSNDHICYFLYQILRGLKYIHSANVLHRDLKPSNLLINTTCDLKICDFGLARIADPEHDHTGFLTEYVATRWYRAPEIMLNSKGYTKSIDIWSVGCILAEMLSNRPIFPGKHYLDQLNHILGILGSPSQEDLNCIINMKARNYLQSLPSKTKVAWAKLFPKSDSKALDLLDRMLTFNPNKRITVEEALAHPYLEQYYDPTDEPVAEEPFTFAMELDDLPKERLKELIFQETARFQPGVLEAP
Mitogen-activated protein kinase; ERK1/ERK2 (Homo sapiens), sequence (P28482 whole entry, looked up): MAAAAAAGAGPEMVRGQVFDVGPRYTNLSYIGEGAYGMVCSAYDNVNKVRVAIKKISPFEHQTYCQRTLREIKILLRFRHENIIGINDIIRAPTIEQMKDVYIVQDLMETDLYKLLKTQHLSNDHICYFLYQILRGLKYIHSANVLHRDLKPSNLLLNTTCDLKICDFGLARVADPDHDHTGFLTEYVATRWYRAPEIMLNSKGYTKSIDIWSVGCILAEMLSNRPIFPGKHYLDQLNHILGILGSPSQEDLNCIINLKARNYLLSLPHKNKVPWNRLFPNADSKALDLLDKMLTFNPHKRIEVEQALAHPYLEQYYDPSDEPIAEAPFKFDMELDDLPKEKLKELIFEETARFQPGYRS
How it was run: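 HL-60 cells were incubated for a time course. Extracts were immunoblotted with phospho-specific antibodies for ERK 1/2, JNK/SAPK and p38MAPK. Membranes were then stripped and reprobed for the total kinases as loading controls.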

HL-60 [4] = assay: Induction of cell cycle arrest in human HL60 cells assessed as accumulation at S phase at 10 uM after 24 hrs by propidium iodide staining based flow cytometry (reference value: 17.9 +/- 0.6%); assay type: functional
HL-60 [5] = assay: Induction of cell cycle arrest in human HL60 cells assessed as accumulation at G2/M phase at 3 uM after 24 hrs by propidium iodide staining based flow cytometry (reference value: 22.5 +/- 0.9%); assay type: functional
HL-60 [6] = assay: Induction of cell cycle arrest in human HL60 cells assessed as accumulation at G1 phase at 3 uM after 12 hrs by propidium iodide staining based flow cytometry (reference value: 57.2 +/- 0.9%); assay type: functional
MOLT-3 [7] = assay: Effect on Bax expression in human MOLT3 cells by Western blotting method; assay type: functional, cell-based
How it was run: (§1)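 Cells were exposed to a range of compound concentrations and harvested at 24 h. Lysates were immunoblotted for caspase proforms and cleaved forms, and for Bcl-2 family proteins.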

U-937 [8] = assay: Induction of cell cycle arrest in human U937 cells assessed as accumulation at S phase at 10 uM after 12 hrs by propidium iodide staining based flow cytometry (reference value: 20.5 +/- 0.8%); assay type: functional
HL-60 [9] = assay: Induction of cell cycle arrest in human HL60 cells assessed as accumulation at subG1 phase at 1 uM after 24 hrs by propidium iodide staining based flow cytometry (reference value: 3.4 +/- 0.3%); assay type: functional
U-937 [10] = assay: Induction of cell cycle arrest in human U937 cells assessed as accumulation at subG1 phase at 3 uM after 24 hrs by propidium iodide staining based flow cytometry (reference value: 3.9 +/- 0.8%); assay type: functional
HL-60 [11] = assay: Induction of cell cycle arrest in human HL60 cells assessed as accumulation at subG1 phase at 3 uM after 24 hrs by propidium iodide staining based flow cytometry (reference value: 3.4 +/- 0.3%); assay type: functional
HL-60 [12] = assay: Induction of cell cycle arrest in human HL60 cells assessed as accumulation at G2/M phase at 1 uM after 48 hrs by propidium iodide staining based flow cytometry (reference value: 17.9 +/- 0.7%); assay type: functional
HL-60 [13] = assay: Induction of apoptosis in human HL60 cells assessed as pro-caspase-3 cleavage by Western blotting method; assay type: functional, cell-based; how it was run: as §1
HL-60 [14] = assay: Induction of cell cycle arrest in human HL60 cells assessed as accumulation at subG1 phase at 3 uM after 48 hrs by propidium iodide staining based flow cytometry (reference value: 3.7 +/- 0.1%); assay type: functional
HL-60 [15] = assay: Induction of apoptosis in human HL60 cells in presence of 10 uM MEK1/2 inhibitor U0126 after 24 hrs by propidium iodide staining based flow cytometry; assay type: functional
MOLT-3 [16] = assay: Induction of apoptosis in human MOLT3 cells assessed as reduction in pro-caspase-4 level by Western blotting method; assay type: functional, cell-based; how it was run: as §1
Raji = assay: Cytotoxicity against human Raji cells after 72 hrs by MTT assay; assay type: functional, cell-based
How it was run: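 MTT colorimetric assay with 72 h continuous exposure. IC50 was fitted per experiment by non-linear regression. Values are means with SE from at least three independent experiments, each run in triplicate.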

HL-60 [17] = assay: Induction of cell cycle arrest in human HL60 cells assessed as accumulation at G1 phase at 10 uM after 24 hrs by propidium iodide staining based flow cytometry (reference value: 53 +/- 1.1%); assay type: functional
U-937 [18] = assay: Induction of apoptosis in human U937 cells assessed as pro-caspase-4 processing by Western blotting method; assay type: functional, cell-based; how it was run: as §1
U-937 [19] = assay: Induction of apoptosis in human U937 cells assessed as pro-caspase-9 processing at 3 and 10 uM after 6 to 24 hrs by immunoblotting method; assay type: functional, cell-based
How it was run: (§2)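 Kinetic and dose-response experiment: cells were treated with the indicated concentrations and harvested at the indicated times. Pro-caspase-8 and -9 cleavage was detected by immunoblotting with antibodies that bind both the proenzyme and the cleaved fragments.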

HL-60 [20] = assay: Induction of cell cycle arrest in human HL60 cells assessed as accumulation at G2/M phase at 10 uM after 12 hrs by propidium iodide staining based flow cytometry (reference value: 18.5 +/- 0.5%); assay type: functional
U-937 [21] = assay: Induction of cell cycle arrest in human U937 cells assessed as accumulation at subG1 phase at 3 uM after 12 hrs by propidium iodide staining based flow cytometry (reference value: 4.6 +/- 0.9%); assay type: functional
HL-60 [22] = assay: Induction of cell cycle arrest in human HL60 cells assessed as accumulation at G2/M phase at 3 uM after 48 hrs by propidium iodide staining based flow cytometry (reference value: 17.9 +/- 0.7%); assay type: functional
U-937 [23] = assay: Induction of cell cycle arrest in human U937 cells assessed as accumulation at subG1 phase at 1 uM after 12 hrs by propidium iodide staining based flow cytometry (reference value: 4.6 +/- 0.9%); assay type: functional
U-937 [24] = assay: Induction of apoptosis in human U937 cells assessed as pro-caspase-8 processing at 3 and 10 uM after 6 to 24 hrs by immunoblotting method; assay type: functional, cell-based; how it was run: as §2
U-937 [25] = assay: Induction of apoptosis in human U937 cells assessed as increase in caspase 9 activity using LEHD-pNA substrate at 10 uM after 24 hrs; assay type: functional, cell-based
How it was run: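 Cells were given 10 µM for 24 h. Lysates were assayed for cleavage of DEVD-pNA (caspase-3/7), IETD-pNA (caspase-8) and LEHD-pNA (caspase-9). Results are expressed as fold over control, from three independent experiments in triplicate.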

HL-60 [26] = assay: Induction of cell cycle arrest in human HL60 cells assessed as accumulation at G1 phase at 1 uM after 48 hrs by propidium iodide staining based flow cytometry (reference value: 60.4 +/- 0.4%); assay type: functional
HL-60 [27] = assay: Induction of cell cycle arrest in human HL60 cells assessed as accumulation at S phase at 10 uM after 48 hrs by propidium iodide staining based flow cytometry (reference value: 15.3 +/- 0.1%); assay type: functional
HL-60 [28] = assay: Induction of apoptosis in human HL60 cells in presence of JNK/SAPK inhibitor SP600125 after 24 hrs by propidium iodide staining based flow cytometry; assay type: functional, cell-based
HL-60 [29] = assay: Induction of cell cycle arrest in human HL60 cells assessed as accumulation at subG1 phase at 1 uM after 48 hrs by propidium iodide staining based flow cytometry (reference value: 3.7 +/- 0.1%); assay type: functional
HL-60 [30] = assay: Induction of cell cycle arrest in human HL60 cells assessed as accumulation at subG1 phase at 10 uM after 48 hrs by propidium iodide staining based flow cytometry (reference value: 3.7 +/- 0.1%); assay type: functional

Activity [3]: Active
SMILES: O=c1c(O)c(-c2ccc(Br)cc2)oc2ccccc12
Activity (U-937 [1]): 19% | Activity (HL-60 [2]): 17.6% | Activity (HL-60 [4]): 24.1% | Activity (HL-60 [5]): 21.8% | Activity (HL-60 [6]): 56.7% | Activity (MOLT-3 [7]): inactive | Activity (U-937 [8]): 24.9% | Activity (HL-60 [9]): 4.1% | Activity (U-937 [10]): 5.5% | Activity (HL-60 [11]): 5.9% | Activity (HL-60 [12]): 20.8% | Activity (HL-60 [13]): Active | Activity (HL-60 [14]): 14.3% | fold change (FC) (HL-60 [15]): 2 | Activity (MOLT-3 [16]): Active | IC50 (Raji): 5.8 µM | Activity (HL-60 [17]): 37.3% | Activity (U-937 [18]): Active | Activity (U-937 [19]): Active | Activity (HL-60 [20]): 13.4% | Activity (U-937 [21]): 3.1% | Activity (HL-60 [22]): 18% | Activity (U-937 [23]): 3.3% | Activity (U-937 [24]): Active | Activity (U-937 [25]): Active | Activity (HL-60 [26]): 57.6% | Activity (HL-60 [27]): 7.3% | Activity (HL-60 [28]): Active | Activity (HL-60 [29]): 3.4% | Activity (HL-60 [30]): 56.7%
